Reference: ChEMBL document CHEMBL1165898, “Novel chromeno [2,3-b]-pyrimidine derivatives as potential anti-microbial agents” (2010)
Values after ≈ are worked out from the molar mass of the structure shown. Active and inactive are the calls of the source. The calls are words filed in the database; no cut-off is given here.

Tests used:
[1] = system: Bacillus subtilis; assay: Antibacterial activity against Bacillus subtilis at 1.6125 to […] after 16 hrs by serial dilution method; format: functional, organism-based
Outline: (§1)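 Tube broth dilution MIC in trypticase soya broth. Colonies from a fresh plate were grown 6 h at 37 °C, adjusted to […] with sterile PBS (10⁸ cfu/mL), then diluted 10³-fold in broth to 10⁵ cfu/mL. Compounds were serially diluted across six tubes per organism and 1 mL inoculum was added. Inoculum-only and broth-only controls were run. Incubation was 16 h at 37 °C. MIC was read as no visible growth.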

[2] = system: Escherichia coli; assay: Antibacterial activity against Escherichia coli at 1.6125 to […] after 16 hrs by serial dilution method; format: functional, organism-based; outline: as §1
[3] = system: Staphylococcus aureus; assay: Antibacterial activity against Staphylococcus aureus at 1.6125 to […] after 16 hrs by serial dilution method; format: functional, organism-based; outline: as §1
[4] = system: Pseudomonas aeruginosa; assay: Antibacterial activity against Pseudomonas aeruginosa after 16 hrs by serial dilution method; format: functional; outline: as §1
[5] = system: Escherichia coli; assay: Antibacterial activity against Escherichia coli after 16 hrs by serial dilution method; format: functional
[6] = system: Pseudomonas aeruginosa; assay: Antibacterial activity against Pseudomonas aeruginosa at 1.6125 to […] after 16 hrs by serial dilution method; format: functional, organism-based; outline: as §1
[7] = system: Staphylococcus aureus; assay: Antibacterial activity against Staphylococcus aureus after 16 hrs by serial dilution method; format: functional
[8] = system: Bacillus subtilis; assay: Antibacterial activity against Bacillus subtilis after 16 hrs by serial dilution method; format: functional

For Cc1cnc(Nc2ncnc3c2Cc2ccccc2O3)s1, the MIC [1] was “inactive”, the MIC [2] was “inactive” and the MIC [3] was “inactive”. The MIC [4] was 25 µg/mL (≈ 84.4 µM).

For c1ccc2c(c1)Cc1c(NC34CC5CCCC(C3)C5C4)ncnc1O2 (stereo not drawn), the MIC [1] was “inactive”, the MIC [5] was 50 µg/mL (≈ 150 µM) and the MIC [3] was “inactive”. It also gave an MIC [4] of 50 µg/mL (≈ 150 µM).

For Clc1ccc(Nc2ncnc3c2Cc2ccccc2O3)c(Cl)c1, the MIC [1] was “inactive”, the MIC [6] was “inactive” and the MIC [2] was “inactive”. For the same compound, the MIC [3] was “inactive”.

Compound CO/N=C(\C(=O)N[C@@H]1C(=O)N2C(C(=O)O)=C(CSc3nc(=O)c(O)nn3C)CS[C@H]12)c1csc(N)n1 [CEFTRIAXONE] has an MIC [5] of 1.61 µg/mL (≈ 2.91 µM), an MIC [7] of 3.12 µg/mL (≈ 5.63 µM) and an MIC [8] of 1.61 µg/mL (≈ 2.91 µM). For the same compound, the MIC [4] was 1.61 µg/mL (≈ 2.91 µM).

c1ccc(CN2CCC(Nc3ncnc4c3Cc3ccccc3O4)CC2)cc1 was tested, and the MIC [6] was “inactive”, the MIC [5] was 3.12 µg/mL (≈ 8.39 µM) and the MIC [7] was 1.61 µg/mL (≈ 4.33 µM). The MIC [8] was 1.61 µg/mL (≈ 4.33 µM).

For Nc1ncnc2c1Cc1ccccc1O2, the MIC [1] was “inactive”, the MIC [6] was “inactive” and the MIC [2] was “inactive”. For the same compound, the MIC [3] was “inactive”.

Cc1ccc(C)c(Nc2ncnc3c2Cc2ccccc2O3)c1 was tested, and the MIC [6] was “inactive”, the MIC [2] was “inactive” and the MIC [7] was 1.61 µg/mL (≈ 5.32 µM). It also gave an MIC [8] of 1.61 µg/mL (≈ 5.32 µM).

For Cc1cc(C(F)(F)F)ccc1Nc1ncnc2c1Cc1ccccc1O2, the MIC [1] was “inactive”, the MIC [6] was “inactive” and the MIC [2] was “inactive”. The MIC [3] was “inactive”.

With Clc1ccc(CNc2ncnc3c2Cc2ccccc2O3)cc1 the MIC [6] was “inactive”, the MIC [5] was 50 µg/mL (≈ 154 µM) and the MIC [7] was 1.61 µg/mL (≈ 4.98 µM). It also gave an MIC [8] of 1.61 µg/mL (≈ 4.98 µM).

In the case of c1ccc(CNc2ncnc3c2Cc2ccccc2O3)cc1, the MIC [6] was “inactive”, the MIC [5] was 25 µg/mL (≈ 86.4 µM) and the MIC [7] was 1.61 µg/mL (≈ 5.57 µM). It also gave an MIC [8] of 1.61 µg/mL (≈ 5.57 µM).

For Cc1ccc(Nc2ncnc3c2Cc2ccccc2O3)cc1F, the MIC [1] was “inactive”, the MIC [6] was “inactive” and the MIC [2] was “inactive”. The MIC [7] was 50 µg/mL (≈ 163 µM).

With c1ccc2c(c1)Cc1c(Nc3cccc4ccccc34)ncnc1O2 the MIC [6] was “inactive”, the MIC [2] was “inactive” and the MIC [7] was 1.61 µg/mL (≈ 4.96 µM). For the same compound, the MIC [8] was 1.61 µg/mL (≈ 4.96 µM).
